In paper PMC4301737 (Journal of molecular biology, 2009):
Like-named read-outs stand apart in the source and are kept apart here.

Columns and labels:
BpeGReg [1] = test: Enzymatic diguanylate cyclase assay; assay type: biochemical, Bordetella pertussis
BpeGReg [2] = test: Ligand binding kinetics and affinity of BpeGReg; design: species or system Bordetella pertussis; conditions: 25°C, 100 mM NaPi, pH 7.5
How it was run: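 His-tagged protein purified by Co2+-affinity, used at 2–5 µM. O2 kon by flash photolysis at 436 or 414 nm with 64–1024 µM O2. O2 koff by stopped-flow at 436 nm, oxy protein mixed with 1 mM dithionite. CO kon by photolysis at 419 nm with 30–480 µM CO. CO koff: 3.5 µM CO-bound protein (20 µM CO) displaced by 500 µM NO at 423 nm. NO kon by photolysis at 435 nm with 15–60 µM NO. Rates taken from linear kobs-versus-ligand plots over ≥4 concentrations.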

HemAT-Bs = conditions: ref Zhang et al.[22], cited from earlier work
[3] = molecular target: sperm-whale myoglobin (SWMb); conditions: ref Springer et al.[23], cited from earlier work

With `Nc1nc2c(ncn2[C@@H]2O[C@@H]3COP(=O)(O)O[C@H]4[C@@H](O)[C@H](n5cnc6c(=O)[nH]c(N)nc65)O[C@@H]4COP(=O)(O)O[C@H]3[C@H]2O)c(=O)[nH]1` [c-di-GMP, bis-(3’–5’)-cyclic diguanosine monophosphate] the “effect on BpeGReg-catalyzed reaction” value (BpeGReg [1]; 20 µM c-di-GMP added at start, 1 µM oxy-BpeGReg, 500 µM GTP) was “strongly inhibited”.

In the case of `[C-]#[O+]` [CO, carbon-monoxide], the CO koff (BpeGReg [2]) is given as 0.056 s⁻¹, the Kd (HemAT-Bs; read-out: CO Kd) is given as 200 nM and the CO koff (HemAT-Bs) is given as 0.067 s⁻¹. For the same molecule, the Kd ([3]; read-out: CO Kd) was 37 nM and the CO koff [3] was 0.019 s⁻¹.

In the case of `O=O` [O2, oxygen], the “drop in activity in the absence of O2” value (BpeGReg [1]; 5 µM BpeGReg in air (Fe(II)O2) vs anaerobic (Fe(II)), 500 µM GTP, PDE-coupled) is reported as 13 fold, the “rate of O2-bound BpeGReg relative to unliganded ferrous form” value (BpeGReg [1]; PDE-coupled assay) is reported as 10 times and the “initial rate of c-di-GMP production by O2-bound BpeGReg” value (BpeGReg [1]; PDE-coupled assay, 500 µM GTP) is reported as 2.5 min⁻¹. For the same molecule, the “c-di-GMP production by liganded state of BpeGReg” value (BpeGReg [1]; compared to the unliganded, CO- and NO-bound forms, HPLC-MS and TLC) was “highest amount of c-di-GMP per mole of protein”, the O2 koff (BpeGReg [2]) was 4.5 s⁻¹ and the Kd (BpeGReg [2]; read-out: O2 Kd) was 640 nM. For the same molecule, the Kd ([3]; read-out: O2 Kd) was 880 nM and the O2 koff [3] was 15 s⁻¹.
